Hits are enriched below; roughly 4.2% of the tested compounds scored in any of these assays.
FXN GAA850 act: FXN promoter activators, primary screen, cell-based, luciferase luminescence, HEK293 lucGAA850. HEK293 lucGAA850 FXN promoter luciferase reporter, 24 h; percent of 10 µM SAHA response. 0.56% of 360,000 active. AID 540364, 2011. activation, % at 6 µM;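 active means activation above the average of all compounds screened plus 3 SD, cutoff fixed separately per campaign, cut at about 7.5% in these data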;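 further: 0% = DMSO wells and 100% = 10 µM SAHA wells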
CTSL1 counter: Fasciola hepatica cathepsin L1 inhibitors, primary screen, counter-screen for PFM18AAP inhibitor project, biochemical, QFRET, fluorogenic peptide substrate; inhibition, % at 5.96 µM; recombinant F. hepatica cathepsin L1, Z-Leu-Arg-MCA fluorescence; 0.49% of 300,000 active;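 active means inhibition above the mean of all tested compounds plus 3 SD, set per screening campaign, cut at about 17% in these data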;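 further: 0% = plate median of test compound wells and 100% = 1 µM Z-Phe-Ala-diazomethylketone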
M18AAP inhibitor: PfM18AAP inhibitors, malaria aminopeptidase, primary screen, biochemical, QFRET, recombinant enzyme; M18 aspartyl aminopeptidase (Plasmodium falciparum 3D7); H-Glu-NHMec fluorogenic cleavage; 1.2% of 290,000 active; AID 1822, 2009; inhibition, % at 7.35 µM;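 active means inhibition above the campaign mean inhibition over all tested compounds plus 3 SD, cut at about 28% in these data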;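 further: 0% = plate median of test compound wells and 100% = 2 mM ZnCl2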
AHR activator: AHR activators, primary screen, cell-based, luminescence, luciferase reporter, human | Aryl hydrocarbon receptor (Homo sapiens), P35869 | AHR-responsive luciferase reporter cells | activation, % at 5 µM | 2.5% of 320,000 active | AID 2796, 2010; in the data active means activation above about 47%;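 further: 0% = vehicle wells and 100% = reference agonist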
Target sequence (P35869 whole entry, looked up): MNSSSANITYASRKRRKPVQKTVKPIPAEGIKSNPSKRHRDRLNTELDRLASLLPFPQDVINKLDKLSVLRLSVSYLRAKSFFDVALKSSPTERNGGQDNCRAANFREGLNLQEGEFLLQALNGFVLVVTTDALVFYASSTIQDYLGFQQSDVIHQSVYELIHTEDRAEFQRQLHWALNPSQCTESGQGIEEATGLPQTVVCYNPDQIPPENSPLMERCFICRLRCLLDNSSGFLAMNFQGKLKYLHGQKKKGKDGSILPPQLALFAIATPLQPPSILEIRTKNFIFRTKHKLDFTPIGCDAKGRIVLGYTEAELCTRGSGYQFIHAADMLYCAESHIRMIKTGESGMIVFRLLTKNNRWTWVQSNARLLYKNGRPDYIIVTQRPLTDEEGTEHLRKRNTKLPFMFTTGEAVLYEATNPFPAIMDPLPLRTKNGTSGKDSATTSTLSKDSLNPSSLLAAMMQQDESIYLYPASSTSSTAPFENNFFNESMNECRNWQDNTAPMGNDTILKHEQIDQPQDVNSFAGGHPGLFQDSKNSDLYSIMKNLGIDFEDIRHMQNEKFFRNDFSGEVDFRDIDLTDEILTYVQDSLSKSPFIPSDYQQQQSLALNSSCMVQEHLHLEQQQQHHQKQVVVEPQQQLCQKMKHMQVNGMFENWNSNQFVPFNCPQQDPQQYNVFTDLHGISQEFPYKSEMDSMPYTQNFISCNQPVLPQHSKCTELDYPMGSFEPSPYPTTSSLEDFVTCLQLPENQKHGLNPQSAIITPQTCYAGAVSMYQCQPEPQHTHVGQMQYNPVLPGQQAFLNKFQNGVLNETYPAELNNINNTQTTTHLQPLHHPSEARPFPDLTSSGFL
SENP1 inh: human SENP1 catalytic domain inhibitors, primary screen, biochemical, FRET, uHTS. inhibition, % at 10 µM. 0.21% of 360,000 active. recombinant SENP1 catalytic domain, CyPet-SUMO1-YPet FRET cleavage;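 active means inhibition at least 30% at 10 µM, raw YFP signal under a set limit, fluorescence ratio 0.5 to 1.5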;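 further: 0% = enzyme with DMSO and 100% = no enzyme wells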
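Compound: 10 µM single point, 0.5% DMSO; Test system: hSENP1 catalytic domain, recombinant; Timing: 50 min reaction at room temperature; Technique: FRET, CFP and YFP emission; Control set: no-enzyme wells low, DMSO-plus-enzyme wells high control.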
HDAC3 inh: HDAC3 deacetylase inhibitors, primary screen, biochemical, fluorescence, cell-free homogeneous | AID 2718, 2010 | inhibition, % at 8.3 µM | Histone deacetylase 3 (Homo sapiens), O15379 | recombinant HDAC3, fluorogenic peptide/trypsin coupled | 0.15% of 320,000 active; in the data active means inhibition above about 26%, passing the limit was not always enough; inconclusive means no clear call, values can overlap the other calls
The depositor's hits bear a star; u = inconclusive; x = not tested or not shown.

SMILES | FXN GAA850 act | CTSL1 counter | M18AAP inhibitor | AHR activator | SENP1 inh | HDAC3 inh
C=CCn1c(-c2cccc(Cl)c2)n[nH]c1=S | -1.0 | -1.8 | 10.8 | -2.9 | 2.6 | -15.7
Cn1c(SCC(=O)NCc2ccc3c(c2)OCO3)ncc(C(=O)Nc2ccc(F)cc2)c1=O | 0.2 | 3.1 | x | 48.6* | -0.5 | 3.0
O=C(Nc1ccc(OC(F)(F)F)cc1)N1CCc2nc(NCc3cccc(Oc4ccccc4)c3)ncc2C1 | -1.7 | x | x | x | -38.4 | x
Cc1csc(NC(=O)c2cc3c(C)nn(Cc4ccccc4Cl)c3s2)n1 | 1.3 | -1.9 | 8.0 | 47.1* | -9.9 | -6.7
COC(=O)C1=CN(c2ccc(OC)cc2)C=C(C(=O)OC)C1c1cccc(F)c1 | 1.9 | 0.4 | 3.8 | 0.8 | -76.9 | -26.2
COc1ccccc1/C(O)=C(\C#N)c1nc2ccccc2[nH]1 | -0.4 | -0.7 | 2.5 | 48.2* | 0.7 | -6.3
Cc1c(C(=O)CN2CCSCC2)c2ccccc2n1C | 1.2 | -3.5 | -6.5 | -0.7 | 0.6 | 3.0
N#CC1=C2SCN(Cc3ccco3)CN2C(=O)CC1c1c(F)cccc1Cl (centres undefined) | 0.7 | -1.0 | 18.9 | 0.1 | -9.2 | u
CCOc1ccccc1Nc1cc(C)nc2ccc(C)cc12 | -1.6 | -1.1 | x | 47.6* | 1.3 | 5.3
CN1C(=S)SC(N(O)C(=O)Nc2cccc3ccccc23)C1(C)C (centres undefined) | -0.1 | 0.5 | 1.2 | 75.1* | -8.0 | -1.4
Cc1cc(C)c[n+](-c2[nH]c(=O)sc2/C=N/NC([S-])=Nc2ccccc2)c1 | 3.0 | 7.2 | 26.6 | 22.3 | 33.1* | x
Cc1ccc(NC(=O)Nc2nc3ccccc3s2)cc1NC(=O)Nc1nc2ccccc2s1 | 3.1 | 1.5 | -2.2 | 53.8* | 0.2 | x
O=C1CC(c2ccc(O)c(O)c2)Oc2c1ccc(O)c2O (centres undefined) | -0.3 | -0.5 | x | -1.1 | 4.4 | 0.7
O=C(COc1ccc(Br)cc1)N(Cc1nnc(-c2ccccc2Cl)o1)C1CC1 | 1.8 | x | x | x | -1.3 | x
C/C(=C\C(=O)c1ccccc1)Nc1ccc2c(c1)OCO2 | 0.1 | -2.8 | 5.1 | 47.4* | -4.3 | 4.4
Nc1ncnc(Nc2ccc(F)cc2)n1 | 1.1 | -2.0 | 2.3 | -0.7 | 1.6 | x
Nc1nnc(SCC(=O)c2ccccc2)s1 | 5.3 | -3.2 | 14.7 | -0.4 | 1.0 | -1.5
O=C(O)CCC(=O)Nc1sc2c(c1C(=O)Nc1cccc3ccccc13)CCCCC2 | 3.0 | 2.8 | 30.0* | 39.7 | -100.5 | 3.7
O=C(NC1(O)C(=O)c2ccccc2C1=O)c1ccccc1 | 0.5 | 63.9* | -3.4 | 4.5 | 2.7 | 1.3
CCn1c(=N)n(CC(=O)c2ccc(Cl)c(Cl)c2)c2ccccc21 | 0.8 | 0.6 | 2.4 | 64.9* | 6.3 | -4.7
CCOc1ccccc1NC(=S)N1CCN(c2ccc(O)cc2)CC1 | 0.7 | -5.1 | 29.6* | 1.0 | 0.5 | -0.6
CCc1ccccc1NC(=O)C1CCCN1S(=O)(=O)c1ccc(-c2ccc(=O)[nH]n2)s1 (centres undefined) | 3.6 | 2.5 | 5.5 | 17.5 | -0.8 | 6.9
CCn1cc(Br)c(C(=O)Nc2nccs2)n1 | 1.5 | -2.5 | 3.8 | 56.9* | 1.7 | 3.6
Cc1noc(C)c1COc1ccc(C(=O)NCc2cccs2)cc1 | -0.3 | x | x | -0.8 | -0.2 | 2.9
Cn1/c(=N/NC(=O)c2ccccc2Br)sc2ccccc21 | 3.7 | -5.2 | -14.3 | 47.5* | 0.4 | -6.7
SMILES | FXN GAA850 act | CTSL1 counter | M18AAP inhibitor | AHR activator | SENP1 inh | HDAC3 inh
Cc1nn(C)c(C)c1S(=O)(=O)N(CC(=O)Nc1ccc2c(c1)OCO2)c1ccc(C(C)C)cc1 | -0.5 | -3.2 | -2.3 | 56.5* | 0.5 | 3.1
Cn1ccnc1SCC(=O)n1c2c(c3ccccc31)CCCC2 | 1.2 | -2.5 | 9.7 | 72.2* | -3.0 | 7.1
O=C(COc1ccc(Cl)cc1)NNC(=O)CSc1nncs1 | 1.1 | -8.7 | 28.9* | 0.3 | 3.2 | -5.4
COc1ccc(OCC(=O)Nc2nc3ccc(NC(C)=O)cc3s2)cc1 | 0.5 | 2.5 | -5.1 | 23.5 | 2.0 | 3.9
Cc1ccc2nc(CCc3ccc(N)cc3)[nH]c2c1 | 4.6 | 1.5 | 6.4 | 51.6* | -36.9 | -9.0
CC(C)CC1C(=O)N(Cc2cn(Cc3ccco3)nn2)CCS(=O)(=O)N1Cc1ccc(-c2cccc(N(C)C)c2)cc1 (centres undefined) | -1.3 | x | x | x | -0.7 | x
Clc1ccc(OCc2cn3ccccc3n2)c2ncccc12 | 3.1 | 1.9 | 0.9 | 48.9* | -2.4 | 1.5
Nc1c(Cl)ncnc1NCc1ccccc1 | 1.3 | 2.0 | 3.5 | -0.7 | -0.5 | 2.3
Brc1ccc(C2=CC(c3ccco3)n3nnnc3N2)cc1 (centres undefined) | 1.7 | 0.9 | 4.2 | 52.1* | 17.6 | 0.3
COCCOC(=O)c1[nH]c2c(c1C)C(=O)CC(c1ccco1)C2 (centres undefined) | -1.4 | 1.3 | -4.5 | 56.1* | -9.4 | 3.9
CC(C)(C)c1cc[n+](-c2[nH]c(=O)sc2/C=N/N=C(\[O-])c2cccnc2)cc1 | 0.0 | 10.4 | 4.4 | 2.5 | 3.4 | 0.7
CCC(=O)Nc1ccc(NC(=S)NC(=O)c2cc3ccccc3o2)cc1 | 4.1 | 0.4 | -2.2 | 2.9 | -0.6 | 1.3
CCn1cc(Br)c(C(=O)NN)n1 | 3.1 | -0.6 | 9.4 | 50.2* | 1.4 | -1.2
CCCC(C)C(=O)Nc1nc(C)c(-c2csc(Nc3cc(Cl)ccc3C)n2)s1 (centres undefined) | -0.3 | 1.3 | 5.4 | 40.7 | -16.7 | 3.0
COc1ccc(OC)c(NC(=O)c2c(NC(=O)CCC(=O)O)sc3c2CCCCC3)c1 | 4.4 | -0.5 | 37.3* | 28.8 | -37.2 | 9.1
O=C(Cn1nnc(-c2ccccc2)n1)NCc1ccco1 | 0.2 | -2.4 | 5.8 | -0.1 | -1.8 | 1.7
COc1ccc(-c2cn3ccc4ccccc4c3n2)cc1 | 5.6 | -0.3 | -0.8 | 48.2* | 2.0 | -4.6
CCN1CCc2c(C#N)c(N3CCCCC3)nc(N3CCOCC3)c2C1 | 0.7 | 17.6* | 2.5 | 6.9 | -51.3 | -13.2

Screens as filed in PubChem BioAssay.
